According to ChEMBL document CHEMBL1152758, “Synthesis and cytotoxic activity of new azepino[3',4':4,5]pyrrolo[2,1-a]isoquinolin-12-ones” (Bioorg Med Chem, 2009):

Assays:
[1] = test system: PC-3; assay: Cytotoxicity against human PC3 cells after 48 hrs by SRB assay; format: functional, cell-based; details: PC-3, 48 h
Procedure, shortened: (§1)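 SRB protein-staining microculture growth assay following the Monks method. Cells were detached with 0.1% (w/v) trypsin-EDTA, counted by hemocytometer and diluted in complete medium to 5 × 10⁴ cells/mL (K-562, MCF-7), 7.5 × 10⁴ cells/mL (U-251, PC-3) or 10 × 10⁴ cells/mL (HCT-15). DMSO stocks were tested at 100, 31, 10, 3.1 and 1. After 48 h, cells were fixed in situ with 50% TCA for 60 min at 4 °C. IC50 is the mean of three experiments.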

[2] = Inhibition of Marthasterias glacialis oocyte CDK1/Cyclin B
[3] = test system: K562; assay: Cytotoxicity against human K562 cells after 48 hrs by SRB assay; format: functional, cell-based; details: K562, 48 h; procedure, shortened: as §1
[4] = biological target: Cyclin-dependent kinase 5/CDK5 activator 1 (Homo sapiens, UniProt Q00535); assay: Inhibition of recombinant CDK5/p25 expressed in Escherichia coli
Chain of Cyclin-dependent kinase 5/CDK5 activator 1 (Q00535 whole entry): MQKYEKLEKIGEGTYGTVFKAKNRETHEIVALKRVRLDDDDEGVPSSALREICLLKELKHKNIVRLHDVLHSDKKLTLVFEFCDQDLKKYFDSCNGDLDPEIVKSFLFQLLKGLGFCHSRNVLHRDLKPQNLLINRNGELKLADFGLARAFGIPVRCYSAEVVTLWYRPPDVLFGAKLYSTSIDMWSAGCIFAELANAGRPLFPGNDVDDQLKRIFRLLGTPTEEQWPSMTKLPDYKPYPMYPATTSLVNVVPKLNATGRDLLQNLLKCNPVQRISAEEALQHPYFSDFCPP
Chain of Cyclin-dependent kinase 5/CDK5 activator 1 (Q15078 whole entry, further chain): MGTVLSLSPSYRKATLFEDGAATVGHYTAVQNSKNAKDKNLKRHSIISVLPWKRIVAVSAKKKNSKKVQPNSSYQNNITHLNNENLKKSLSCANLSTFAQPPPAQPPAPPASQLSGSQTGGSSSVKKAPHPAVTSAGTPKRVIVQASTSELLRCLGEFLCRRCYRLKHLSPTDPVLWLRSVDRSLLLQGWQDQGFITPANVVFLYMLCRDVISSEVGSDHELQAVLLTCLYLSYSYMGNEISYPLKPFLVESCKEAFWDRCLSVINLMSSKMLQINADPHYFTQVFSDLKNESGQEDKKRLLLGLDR

[5] = test system: HCT-15; assay: Cytotoxicity against human HCT15 cells after 48 hrs by SRB assay; format: functional, cell-based; details: HCT-15, 48 h; procedure, shortened: as §1
[6] = biological target: Glycogen synthase kinase-3 beta (Homo sapiens, UniProt P49841); assay: Inhibition of GSK3-beta expressed in Sf9 cells
Chain of Glycogen synthase kinase-3 beta (P49841 whole entry): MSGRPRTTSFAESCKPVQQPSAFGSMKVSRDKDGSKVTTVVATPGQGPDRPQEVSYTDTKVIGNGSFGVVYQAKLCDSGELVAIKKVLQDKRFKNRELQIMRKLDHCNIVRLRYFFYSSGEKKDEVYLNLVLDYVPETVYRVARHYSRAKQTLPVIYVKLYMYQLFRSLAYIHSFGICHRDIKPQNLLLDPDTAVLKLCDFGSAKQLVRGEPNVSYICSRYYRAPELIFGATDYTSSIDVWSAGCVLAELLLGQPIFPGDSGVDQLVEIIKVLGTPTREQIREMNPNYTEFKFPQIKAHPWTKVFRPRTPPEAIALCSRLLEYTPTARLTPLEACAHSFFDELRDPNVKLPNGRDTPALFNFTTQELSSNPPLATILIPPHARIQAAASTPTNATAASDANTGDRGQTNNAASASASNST

[7] = test system: U-251; assay: Cytotoxicity against human U251 cells after 48 hrs by SRB assay; format: functional, cell-based; details: U-251, 48 h; procedure, shortened: as §1
[8] = test system: MCF7; assay: Cytotoxicity against human MCF7 cells after 48 hrs by SRB assay; format: functional, cell-based; details: MCF7, 48 h; procedure, shortened: as §1

SMILES | IC50 [1] [µM] | IC50 [2] [µM] | IC50 [3] [µM] | IC50 [4] [µM] | IC50 [5] [µM] | IC50 [6] [µM] | IC50 [7] [µM] | IC50 [8] [µM]
CC1(C)CNC(=O)c2cc3n(c2C1)CCc1cc(Br)ccc1-3 | 33.6 | > 10 | 36.1 | > 10 | 25.6 | > 10 | 18.1 | 43.1
COc1ccc2c(c1)CCn1c-2cc2c1CC(C)(C)CNC2=O | > 100 | – | > 100 | – | > 100 | – | > 100 | > 100
CC1(C)CNC(=O)c2cc(-c3ccc([N+](=O)[O-])cc3)n(-c3ccc(Cl)cc3)c2C1 | 17.4 | – | 15.1 | – | 20 | – | 28.8 | 51.7
CC1(C)CNC(=O)c2cc3n(c2C1)CCc1cc(Cl)ccc1-3 | > 100 | – | > 100 | – | 39.6 | – | > 100 | > 100
CC1(C)CNC(=O)c2cc3n(c2C1)CCc1ccccc1-3 | > 100 | – | > 100 | – | > 100 | – | > 100 | > 100
CC1(C)CC(=O)c2cc3n(c2C1)CCc1cc(Br)ccc1-3 | 50.6 | – | 23.9 | – | 36 | – | 53.3 | 35
COc1ccc2c(c1)CCn1c-2cc2c1CC(C)(C)CC2=O | > 100 | – | 57.5 | – | > 100 | – | > 100 | > 100
CC1(C)CC(=O)c2cc3n(c2C1)CCc1cc(Cl)ccc1-3 | > 100 | – | 10.2 | – | 24.8 | – | > 100 | 41.8
CC1(C)CNC(=O)c2cc(-c3ccc([N+](=O)[O-])cc3)n(-c3ccc(Br)cc3)c2C1 | 21.1 | – | > 100 | – | > 100 | – | 25.6 | > 100
CC1(C)CNC(=O)c2cc3n(c2C1)CCc1cc(F)ccc1-3 | > 100 | > 10 | 33.7 | > 10 | > 100 | > 10 | > 100 | 54.5
CC1(C)CC(=O)c2cc3n(c2C1)CCc1ccccc1-3 | > 100 | – | 36.8 | – | > 100 | – | > 100 | > 100
CC1(C)CNC(=O)c2cc3n(c2C1)CCc1cc([N+](=O)[O-])ccc1-3 | 25.8 | > 10 | > 100 | > 10 | 29.5 | > 10 | > 100 | 43.1
CC1(C)CC(=O)c2cc3n(c2C1)CCc1cc([N+](=O)[O-])ccc1-3 | > 100 | – | 73.7 | – | 16.7 | – | > 100 | > 100
CC1(C)CC(=O)c2cc3n(c2C1)CCc1cc(F)ccc1-3 | > 100 | – | 27.2 | – | 65.5 | – | > 100 | > 100
O=C1Cc2c([nH]c3ccc([N+](=O)[O-])cc23)-c2ccccc2N1 [ALSTERPAULLONE] | 1.12 | – | 1.58 | – | 0.62 | – | 0.68 | 1.24
O=C1Cc2c([nH]c3ccc(Br)cc23)-c2ccccc2N1 [KENPAULLONE] | > 100 | – | > 100 | – | 23.9 | – | > 100 | > 100
